This note sets out measurements from ChEMBL document CHEMBL1833815, “Novel inhibitors of NRH:quinone oxidoreductase 2 (NQO2): crystal structures, biochemical activity, and intracellular effects of imidazoacridin-6-ones” (J Med Chem, 2011).

Data set [1] addresses T1, Ribosyldihydronicotinamide dehydrogenase [quinone] (Homo sapiens, UniProt P16083).
T1 sequence (P16083 whole entry): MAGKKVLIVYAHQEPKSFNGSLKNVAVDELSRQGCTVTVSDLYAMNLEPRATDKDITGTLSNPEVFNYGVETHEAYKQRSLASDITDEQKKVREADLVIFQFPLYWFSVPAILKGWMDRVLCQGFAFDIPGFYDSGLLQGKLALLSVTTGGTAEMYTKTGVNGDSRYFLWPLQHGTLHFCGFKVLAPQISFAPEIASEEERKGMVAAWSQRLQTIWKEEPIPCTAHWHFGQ
The data set is described as follows: Inhibition of human recombinant NQO2 assessed as reduction of DCPIP by spectrophotometry. Put shortly:
(§1)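 Recombinant human NQO2 (His-tag/size-exclusion purified from E. coli BL21) diluted to give about 0.1 A/min. Assay in 50 mM phosphate pH 7.4 with 40 μM DCPIP, 200 μM NRH, and inhibitor in DMSO (1.0% v/v final), with or without 2 μM BSA, at 37 °C. DCPIP reduction followed at 600 nm. IC50 = 50% reduction of initial rate by nonlinear fit; triplicates, three experiments.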

In data set [2] the test system is HCT-116. The data set is described as follows: Cytotoxicity against human HCT116 cells after 24 hrs by MTT assay. In kind it is cell-based. As to conditions: HCT-116, 24 h. Put shortly: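 HCT116 cells in RPMI-1640 with 10% FCS and 2 mM glutamine, seeded at 2.5 × 10³ per well and attached overnight. Exposed to compound for 24 h, then drug replaced with fresh medium, growth to 96 h total. MTT 1.5 mM final for 4 h, formazan in DMSO, A540. IC50 = concentration giving 50% OD reduction versus vehicle; ≥3 separate experiments.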
For orientation: Tetrazolium assays rely on reduction of a dye to a coloured formazan, in cell work by metabolically active cells.

Data set [3] concerns HCT-116. The data set is described as follows: Cytotoxicity against human HCT116 cells after 96 hrs by MTT assay. In kind it is cell-based. As to conditions: HCT-116, 96 h. Put shortly: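 HCT116 cells in RPMI-1640 with 10% FCS and 2 mM glutamine, seeded at 2.5 × 10³ per well, left overnight, then exposed continuously for 96 h in full medium. Viability by MTT (1.5 mM final, 4 h, DMSO solubilization, A540). IC50 = concentration reducing OD by 50% relative to vehicle controls; repeated on at least three occasions.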

Data set [4] is described as follows: Drug uptake in cytoplasm of human MDA468 cells at 25 uM after 3 hrs by phalloidin-based fluorescence imaging. In kind it is ADME, cell-based. As to conditions: mda-mb-468, 3 h. The gist of the method: (§2)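 MDA-MB-468 cells on coverslips at about 70% confluence treated 3 h. Fixed in 3.6% formaldehyde plus 0.2% glutaraldehyde, permeabilized with 0.1% Triton X-100, blocked in 10% BSA. Counterstained with Alexa Fluor 568 phalloidin (1:1000) to show actin architecture. Compound fluorescence imaged at excitation 340 nm, emission 520 nm; phalloidin visualized at 568 nm.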

In data set [5] the target is T2, Ribosyldihydronicotinamide dehydrogenase [quinone] (Homo sapiens) (UniProt P16083).
T2 sequence (whole entry): T1 sequence (P16083 whole entry)
Nature of the data set: Inhibition of NQO2-mediated activation of CB1954 in human MDA468 cells at 100 uM after 3 hrs in the presence of 100 uM […]. It counts as cell-based. As to conditions: MDA-MB-468. The gist of the method:
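MDA468 cells exposed 3 h to inhibitor together with CB1954 (10 μM in figure; varying concentrations per methods) plus 100 μM NRH cofactor. Cells then washed with PBS, refed with fresh medium, and incubated to 96 h total. Viability measured by MTT assay; protection from CB1954 toxicity serves as a readout of cellular NQO2 inhibition.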

Data set [6] addresses T1, Ribosyldihydronicotinamide dehydrogenase [quinone]. The data set is described as follows: Inhibition of human recombinant NQO2 assessed as reduction of DCPIP by spectrophotometry in the presence of 2 uM BSA. The gist of the method:
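Recombinant human NQO2 (His-tag/size-exclusion purified, expressed in BL21 codon+ cells) in 50 mM phosphate pH 7.4 with 40 μM DCPIP and 200 μM NRH, 2 μM BSA present, inhibitor in DMSO (1.0% v/v final), 37 °C. DCPIP reduction followed at 600 nm; IC50 = 50% drop in initial rate by nonlinear fit; triplicates, three experiments.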

Data set [7] addresses T2, Ribosyldihydronicotinamide dehydrogenase [quinone] (Homo sapiens). Nature of the data set: Ratio of IC50 for human recombinant NQO2 in the presence of BSA to IC50 for human recombinant NQO2 in the absence of BSA. Put shortly: as §1
Another data set relates to Nucleic Acid. Nature of the data set: Binding affinity to calf thymus DNA assessed as increase in melting temperature at 10 uM. In kind it is nucleic-acid assay. As to conditions: Bos taurus. Put shortly:
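Calf thymus DNA (20 μg/mL) with 10 μM compound in low-salt phosphate buffer (7.5 mM NaH₂PO₄, 1 mM EDTA, pH 7.0). Cuvettes heated from 37 to 98 °C with A260 read at every degree. Tm taken from at least three independent determinations; 10 μM adriamycin served as positive control.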

The nature of data set [8]: Drug uptake in nucleus of human MDA468 cells assessed as subcellular localization at 25 uM after 3 hrs by phalloidin-based fluorescent imaging. In kind it is ADME, cell-based. As to conditions: mda-mb-468, 3 h. Put shortly:
as §2

Data set [9] in a line: Drug uptake in nucleus of human MDA468 cells assessed as subcellular localization at 5 uM after 3 hrs by phalloidin-based fluorescent imaging. As to conditions: mda-mb-468, 3 h. It counts as ADME, cell-based. The gist of the method: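 MDA-MB-468 cells grown on coverslips to about 70% confluency, exposed 3 h, fixed in 3.6% formaldehyde plus 0.2% glutaraldehyde, permeabilised with 0.1% Triton X-100, blocked in 10% BSA, stained with Alexa Fluor 568 phalloidin (1:1000) for actin. Imaged by fluorescence microscopy; compound excited at 340 nm, emission 520 nm; phalloidin read at 568 nm.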

SMILES strings stand for the structures. The source made the active and inactive calls. No cut-off for these calls is given here.

A word on the IC50: it is the concentration that gives 50% inhibition. Regarding `C[N+](C)([O-])CCNc1ccc2ncn3c4ccc(F)cc4c(=O)c1c23`, the IC50 in [1] is 205 nM; in the data set on HCT-116 [2], 40.3 µM; with HCT-116 [3], 17300 nM.
Regarding `Cc1nc2ccc(NCC[N+](C)(C)[O-])c3c(=O)c4ccccc4n1c23`, the IC50 in data set [1] was 56 nM; in the data set with HCT-116 [2] it was 34.9 µM; with HCT-116 [3] it was 16100 nM.
For the compound `COc1ccc2c(c1)c(=O)c1c(NCC[N+](C)(C)[O-])ccc3ncn2c31`, the IC50 was 14 nM in [1], 40.3 µM in the data set on HCT-116 [2], 98 nM in data set [6] and 12800 nM with HCT-116 [3]. For the same compound, the Drug uptake entry was “Active” in data set [4] and “Not Active” in data set [8]. The inhibition result in data set [5] was “Active”. Moreover, the Ratio IC50 in [7] is 7. Also, the Tm with Nucleic Acid worked out at 85 °C.
With `COc1cccc2c1C(=O)c1c(O)c3c(c(O)c1C2=O)C[C@@](O)(C(=O)CO)C[C@@H]3O[C@H]1C[C@H](N)[C@H](O)[C@H](C)O1`, the Tm in the data set with Nucleic Acid is 90.8 °C.
As to `COc1ccc2c(c1)c(=O)c1c(NCCN(C)C)ccc3nc(C)n2c31`, the IC50 in data set [1] stood at 46 nM; with HCT-116 [2], 1.86 µM; in the data set on HCT-116 [3] it was 460 nM.
`Cc1nc2ccc(NCCN(C)C)c3c(=O)c4cc(F)ccc4n1c23`: the IC50 in data set [1] amounted to 83 nM; in the data set on HCT-116 [2], 2.11 µM; with HCT-116 [3] it was 510 nM.
The matching figures for `Cc1nc2ccc(NCC[N+](C)(C)[O-])c3c(=O)c4cc(F)ccc4n1c23`: 97 nM, 31 µM and 9200 nM.
Regarding `COc1ccc2c(c1)c(=O)c1c(NCC[N+](C)(C)[O-])ccc3nc(C)n2c31`, the half-maximal inhibitory concentration (IC50) in data set [1] was 73 nM; in the data set with HCT-116 [2], 58.2 µM; in the data set on HCT-116 [3] it was 11400 nM.
As for `CN(C)CCNc1ccc2ncn3c4ccc(F)cc4c(=O)c1c23`, the half-inhibitory concentration (IC50) in [1] was 97 nM; in the data set on HCT-116 [2], 2.9 µM; in the data set with HCT-116 [3], 660 nM.
`CCN(CC)CCNc1ccc2nc(C)n3c4ccc(O)cc4c(=O)c1c23`: the IC50 in [1] stood at 54 nM; with HCT-116 [2] it was 5.46 µM; with HCT-116 [3], 930 nM.
Regarding `CN(C)CCNc1ccc2ncn3c4ccc(O)cc4c(=O)c1c23`, the IC50 in data set [1] came out at 83 nM; in the data set on HCT-116 [2], 1.61 µM; in the data set on HCT-116 [3], 370 nM.
Take `C[N+](C)([O-])CCNc1ccc2ncn3c4ccccc4c(=O)c1c23`: the 50% inhibitory concentration (IC50) in data set [1] was found to be 96 nM; in the data set on HCT-116 [2], 41 µM; with HCT-116 [3] it was 12100 nM. Further, in data set [7], the Ratio IC50 worked out at 6.5.
Turning to `CN(C)CCNc1ccc2ncn3c4ccccc4c(=O)c1c23`, the IC50 in [1] was 115 nM; in the data set on HCT-116 [2], 2.53 µM; in the data set with HCT-116 [3], 600 nM. Also, the Ratio IC50 in [7] came to 38.
As for `Cc1nc2ccc(NCCN(C)C)c3c(=O)c4cc(O)ccc4n1c23`, the results for the IC50 (in data set [1]; in the data set with HCT-116 [2]; in the data set on HCT-116 [3]) were 90 nM, 3.01 µM and 950 nM, respectively.
Turning to `COc1ccc2c(c1)c(=O)c1c(NCCN(C)C)ccc3ncn2c31`, the IC50 in data set [1] was 59 nM; in the data set on HCT-116 [2], 2.1 µM; in data set [6], 3200 nM; in the data set on HCT-116 [3], 510 nM. The Ratio IC50 in data set [7] was found to be 54. Moreover, in the data set on Nucleic Acid, the Tm came to 88.6 °C. Besides, the Drug uptake result in [9] is given as “Active”.
Consider `Cc1nc2ccc(NCCN(C)C)c3c(=O)c4cc(Br)ccc4n1c23`, for which the IC50 came to 74 nM in data set [1], 1.91 µM in the data set on HCT-116 [2] and 440 nM with HCT-116 [3].
Consider `C[N+](C)([O-])CCNc1ccc2ncn3c4ccc(O)cc4c(=O)c1c23`, for which the IC50 in [1] is 42 nM; with HCT-116 [2], 38.7 µM; in the data set on HCT-116 [3], 19700 nM.
`CCN(CC)CCNc1ccc2ncn3c4ccc(O)cc4c(=O)c1c23` [C-1311]: the figures for the IC50 (in [1]; in the data set on HCT-116 [2]; in the data set on HCT-116 [3]) were 126 nM, 4.16 µM and 1140 nM, respectively.
The like results for `Cc1nc2ccc(NCCN(C)C)c3c(=O)c4ccccc4n1c23` were, in that order, 90 nM, 1.94 µM and 500 nM.
The matching figures for `Cc1nc2ccc(NCC[N+](C)(C)[O-])c3c(=O)c4cc(Br)ccc4n1c23`: 47 nM, 49 µM and 10600 nM.
